Experimental data published in ChEMBL document CHEMBL1649572, “Synergistic interaction between silver nanoparticles and membrane-permeabilizing antimicrobial peptides” (Antimicrob Agents Chemother, 2009).
In brackets after ≈: the same amount, converted by molar mass. Square brackets hold non-standard residues; d marks the D form. Peptide text beside a SMILES is read from it. * marks the point of attachment. Orn = NCCC[C@H](N)C(=O)O; NHCH2CH2OH = OCCN*; For = O=C*

Assays:
Escherichia coli [1] = test: microbe, parasite or virus in culture; type: functional; details: DSM 498
[2] = tested on: Acinetobacter calcoaceticus; test: microbe, parasite or virus in culture; type: functional; details: DSM 586
Enterobacter helveticus [3] = test: microbe, parasite or virus in culture; type: functional; details: Franconibacter helveticus, DSM 18396
Aeromonas bestiarum [4] = test: microbe, parasite or virus in culture; type: functional; details: DSM 13956
Proteus myxofaciens [5] = test: microbe, parasite or virus in culture; type: functional; details: DSM 4482
Pseudomonas fluorescens [6] = test: microbe, parasite or virus in culture; type: functional; details: DSM 50090
Bacillus subtilis [7] = test: microbe, parasite or virus in culture; type: functional; details: DSM 347
Kocuria rhizophila [8] = test: microbe, parasite or virus in culture; type: functional; details: DSM 348
Micrococcus luteus [9] = test: microbe, parasite or virus in culture; type: functional; details: DSM 1790
Bacillus subtilis [10] = test: Antibacterial activity against Bacillus subtilis DSM 347 in presence of silver nitrate; type: functional
Summary of the method: (§1)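 Two-dimensional (checkerboard) microdilution: AgNO3 or carbon-matrix-stabilized silver nanoparticles (mean diameter 25 nm) crossed with a membrane-active antimicrobial peptide, in salt-free Luria/Miller bouillon. Nanoparticles dissolved in 8 mM Tris/HCl pH 7.6 with 150 mM NaCl. MICs taken alone and in combination; FIC index = MIC(A with B)/MIC(A alone) + MIC(B with A)/MIC(B alone). <0.5 synergy, 0.5–2.0 additive, >2.0 antagonism.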

Kocuria rhizophila [11] = test: Antibacterial activity against Kocuria rhizophila DSM 348 in presence of silver nitrate; type: functional
Summary of the method: as §1

Micrococcus luteus [12] = test: Antibacterial activity against Micrococcus luteus DSM 1790 in presence of silver nitrate; type: functional
Summary of the method: as §1

Bacillus subtilis [13] = test: Antibacterial activity against Bacillus subtilis DSM 347 in presence of silver nanoparticles; type: functional
Summary of the method: as §1

Kocuria rhizophila [14] = test: Antibacterial activity against Kocuria rhizophila DSM 348 in presence of silver nanoparticles; type: functional
Summary of the method: as §1

Micrococcus luteus [15] = test: Antibacterial activity against Micrococcus luteus DSM 1790 in presence of silver nanoparticles; type: functional
Summary of the method: as §1

[16] = Toxicity in human erythrocytes assessed as hemolysis by serial dilution method
Escherichia coli [17] = test: Antibacterial activity against Escherichia coli DSM 498 in presence of silver nitrate; type: functional
Summary of the method: as §1

Pseudomonas fluorescens [18] = test: Antibacterial activity against Pseudomonas fluorescens DSM 50090 in presence of silver nitrate; type: functional
Summary of the method: as §1

Escherichia coli [19] = test: Antibacterial activity against Escherichia coli DSM 498 in presence of silver nanoparticles; type: functional
Summary of the method: as §1

Pseudomonas fluorescens [20] = test: Antibacterial activity against Pseudomonas fluorescens DSM 50090 in presence of silver nanoparticles; type: functional
Summary of the method: as §1

[21] = tested on: Acinetobacter calcoaceticus; test: Antibacterial activity against Acinetobacter calcoaceticus DSM 586 in presence of silver nitrate; type: functional
Summary of the method: as §1

Enterobacter helveticus [22] = test: Antibacterial activity against Enterobacter helveticus DSM 18396 in presence of silver nitrate; type: functional, Franconibacter helveticus
Summary of the method: as §1

Enterobacter helveticus [23] = test: Antibacterial activity against Enterobacter helveticus DSM 18396 in presence of silver nanoparticles; type: functional, Franconibacter helveticus
Summary of the method: as §1

Aeromonas bestiarum [24] = test: Antibacterial activity against Aeromonas bestiarum DSM 13956 in presence of silver nitrate; type: functional
Summary of the method: as §1

Proteus myxofaciens [25] = test: Antibacterial activity against Proteus myxofaciens DSM 4482 in presence of silver nitrate; type: functional
Summary of the method: as §1

Aeromonas bestiarum [26] = test: Antibacterial activity against Aeromonas bestiarum DSM 13956 in presence of silver nanoparticles; type: functional
Summary of the method: as §1

Proteus myxofaciens [27] = test: Antibacterial activity against Proteus myxofaciens DSM 4482 in presence of silver nanoparticles; type: functional
Summary of the method: as §1

Escherichia coli [28] = details: DSM 498
[29] = tested on: Acinetobacter calcoaceticus; details: DSM 586
Enterobacter helveticus [30] = details: Franconibacter helveticus; DSM 18396
Aeromonas bestiarum [31] = details: DSM 13956
Proteus myxofaciens [32] = details: DSM 4482
Pseudomonas fluorescens [33] = details: DSM 50090
Bacillus subtilis [34] = details: DSM 347
Kocuria rhizophila [35] = details: DSM 348
Micrococcus luteus [36] = details: DSM 1790

Molecule	MIC (Escherichia coli [1]) [µg/mL]	MIC [2] [µg/mL]	MIC (Enterobacter helveticus [3]) [µg/mL]	MIC (Aeromonas bestiarum [4]) [µg/mL]	MIC (Proteus myxofaciens [5]) [µg/mL]	MIC (Pseudomonas fluorescens [6]) [µg/mL]	MIC (Bacillus subtilis [7]) [µg/mL]	MIC (Kocuria rhizophila [8]) [µg/mL]	MIC (Micrococcus luteus [9]) [µg/mL]	fractional inhibitory concentration index (FICI) (Bacillus subtilis [10])	fractional inhibitory concentration index (FICI) (Kocuria rhizophila [11])	fractional inhibitory concentration index (FICI) (Micrococcus luteus [12])	fractional inhibitory concentration index (FICI) (Bacillus subtilis [13])	fractional inhibitory concentration index (FICI) (Kocuria rhizophila [14])	fractional inhibitory concentration index (FICI) (Micrococcus luteus [15])	HC50 ([16]; human erythrocytes) [µg/mL]	fractional inhibitory concentration index (FICI) (Escherichia coli [17])	fractional inhibitory concentration index (FICI) (Pseudomonas fluorescens [18])	fractional inhibitory concentration index (FICI) (Escherichia coli [19])	fractional inhibitory concentration index (FICI) [21]	other results
CC(=O)NC(C)(C)C(=O)N1CCC[C@H]1C(=O)NC(C)(C)C(=O)N[C@@H](C)C(=O)NC(C)(C)C(=O)N[C@@H](C)C(=O)N[C@@H](CCC(N)=O)C(=O)NC(C)(C)C(=O)N[C@H](C(=O)NC(C)(C)C(=O)NCC(=O)N[C@@H](CC(C)C)C(=O)NC(C)(C)C(=O)N1CCC[C@H]1C(=O)N[C@H](C(=O)NC(C)(C)C(=O)NC(C)(C)C(=O)N[C@@H](CCC(=O)O)C(=O)N[C@@H](CCC(N)=O)C(=O)N[C@H](CO)Cc1ccccc1)C(C)C)C(C)C [ALAMETHICIN]	256 (≈ 130 µM)	256 (≈ 130 µM)	256 (≈ 130 µM)	256 (≈ 130 µM)	256 (≈ 130 µM)	128 (≈ 65.2 µM)	8 (≈ 4.07 µM)	8 (≈ 4.07 µM)	8 (≈ 4.07 µM)	1	1		0.88	1		17.9	0.5	1	0.5		fractional inhibitory concentration index (FICI) (Pseudomonas fluorescens [20]): 1
H-GIGKFLHSAKKFGKAFVGEIMNS-OH [MAGAININ 2]	16	16	8	> 256	> 256	> 256	16	16	16	0.69	0.67	1.02	0.67	0.96	1.04	202	1		0.86	0.79	fractional inhibitory concentration index (FICI) (Enterobacter helveticus [22]): 0.71; fractional inhibitory concentration index (FICI) (Enterobacter helveticus [23]): 0.59
CC(C)C[C@@H]1NC(=O)[C@H](CCCN)NC(=O)[C@H](C(C)C)NC(=O)[C@@H]2CCCN2C(=O)[C@@H](Cc2ccccc2)NC(=O)[C@H](CC(C)C)NC(=O)[C@H](CCCN)NC(=O)[C@H](C(C)C)NC(=O)[C@@H]2CCCN2C(=O)[C@@H](Cc2ccccc2)NC1=O [GRAMICIDIN S] (cyclo(L[dF]PV[Orn]L[dF]PV[Orn]))	8 (≈ 7.01 µM)	16 (≈ 14 µM)	4 (≈ 3.5 µM)	32 (≈ 28 µM)	16 (≈ 14 µM)	16 (≈ 14 µM)	2 (≈ 1.75 µM)	4 (≈ 3.5 µM)	2 (≈ 1.75 µM)	0.73	0.92	0.92	0.77	0.83	1.25	10.1	0.83	0.67	0.56	0.77	fractional inhibitory concentration index (FICI) (Enterobacter helveticus [22]): 0.32; fractional inhibitory concentration index (FICI) (Aeromonas bestiarum [24]): 0.53; fractional inhibitory concentration index (FICI) (Proteus myxofaciens [25]): 0.63; fractional inhibitory concentration index (FICI) (Enterobacter helveticus [23]): 0.44; fractional inhibitory concentration index (FICI) (Aeromonas bestiarum [26]): 0.63; fractional inhibitory concentration index (FICI) (Proteus myxofaciens [27]): 0.38; fractional inhibitory concentration index (FICI) (Pseudomonas fluorescens [20]): 0.48
POLYMYXIN B [listing 1 of 2 here]																					HC50 ([16]; erythrocyte): 210.7 µg/mL
POLYMYXIN B [listing 2 of 2 here]										0.59	0.83	0.58	0.96	0.61	0.96		0.38	0.56	0.38	0.83	fractional inhibitory concentration index (FICI) (Enterobacter helveticus [22]; Franconibacter helveticus): 0.29; fractional inhibitory concentration index (FICI) (Aeromonas bestiarum [24]): 0.5; fractional inhibitory concentration index (FICI) (Proteus myxofaciens [25]): 0.23; fractional inhibitory concentration index (FICI) (Enterobacter helveticus [23]; Franconibacter helveticus): 0.38; fractional inhibitory concentration index (FICI) (Aeromonas bestiarum [26]): 0.39; fractional inhibitory concentration index (FICI) (Proteus myxofaciens [27]): 0.23; fractional inhibitory concentration index (FICI) (Pseudomonas fluorescens [20]): 0.27; MIC (Escherichia coli [28]): 1 µg/mL; MIC [29]: 1 µg/mL; MIC (Enterobacter helveticus [30]): 1 µg/mL; MIC (Aeromonas bestiarum [31]): 16 µg/mL; MIC (Proteus myxofaciens [32]): 16 µg/mL; MIC (Pseudomonas fluorescens [33]): 128 µg/mL; MIC (Bacillus subtilis [34]): 8 µg/mL; MIC (Kocuria rhizophila [35]): 16 µg/mL; MIC (Micrococcus luteus [36]): 4 µg/mL

The next lines start with results.

MIC (Escherichia coli [1]) [µg/mL]	MIC [2] [µg/mL]	MIC (Enterobacter helveticus [3]) [µg/mL]	MIC (Aeromonas bestiarum [4]) [µg/mL]	MIC (Proteus myxofaciens [5]) [µg/mL]	MIC (Pseudomonas fluorescens [6]) [µg/mL]	MIC (Bacillus subtilis [7]) [µg/mL]	MIC (Kocuria rhizophila [8]) [µg/mL]	MIC (Micrococcus luteus [9]) [µg/mL]	Molecule	fractional inhibitory concentration index (FICI) (Bacillus subtilis [10])	fractional inhibitory concentration index (FICI) (Kocuria rhizophila [11])	fractional inhibitory concentration index (FICI) (Micrococcus luteus [12])	fractional inhibitory concentration index (FICI) (Bacillus subtilis [13])	fractional inhibitory concentration index (FICI) (Kocuria rhizophila [14])	fractional inhibitory concentration index (FICI) (Micrococcus luteus [15])	HC50 ([16]; human erythrocytes) [µg/mL]	fractional inhibitory concentration index (FICI) (Escherichia coli [17])	fractional inhibitory concentration index (FICI) (Pseudomonas fluorescens [18])	fractional inhibitory concentration index (FICI) (Escherichia coli [19])	fractional inhibitory concentration index (FICI) [21]	other results
> 128	> 128	> 128	> 128	> 128	> 128	1 (≈ 0.531 µM)	1 (≈ 0.531 µM)	1 (≈ 0.531 µM)	CC(C)C[C@@H](NC(=O)[C@H](C)NC(=O)CNC(=O)[C@@H](NC=O)C(C)C)C(=O)N[C@@H](C)C(=O)N[C@@H](C(=O)N[C@H](C(=O)N[C@@H](C(=O)N[C@@H](Cc1c[nH]c2ccccc12)C(=O)N[C@H](CC(C)C)C(=O)N[C@@H](Cc1c[nH]c2ccccc12)C(=O)N[C@H](CC(C)C)C(=O)N[C@@H](Cc1c[nH]c2ccccc12)C(=O)N[C@H](CC(C)C)C(=O)N[C@@H](Cc1c[nH]c2ccccc12)C(=O)NCCO)C(C)C)C(C)C)C(C)C [GRAMICIDIN A] (For-VGA[dL]A[dV]V[dV]W[dL]W[dL]W[dL]W-NHCH2CH2OH)	0.42	0.79	0.88	0.94	1.04	1.04	2.3					
8	8	8	> 256	> 256	> 256	8	8	4	H-GMASKAGAIAGKIAKVALKAL-NH2	0.92	1.08	0.71	0.71	1.01	1	165	0.67		1	1.08	fractional inhibitory concentration index (FICI) (Enterobacter helveticus [22]): 0.71; fractional inhibitory concentration index (FICI) (Enterobacter helveticus [23]): 0.57
